ANO1 block: mouse TMEM16A channel inhibition, primary screen; HEK293 TMEM16A/YFP iodide influx fluorescence, ionomycin; normalized B-score (activity score, 25-100; higher = stronger inhibition) at 10 µM; 1.2% of 310,000 active;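 active = ratio plate-corrected score three or more library SD toward inhibition, starting fluorescence score within five deviations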;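 note: score derived from kinetic fluorescence span divided by baseline fluorescence per well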
MC4R ag barr: agonists of human melanocortin 4 receptor (MC4R) beta-arrestin. U2OS MC4R beta-arrestin complementation, luminescence; percent of melanotan II response, DMSO zero. 0.98% of 360,000 active. activation, % at 8.9 µM;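 active = activation above a per-plate cutoff, the mean activation of sample wells on that plate plus 3 SD, cut at about 8% in these data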
HTR2A ag: activates the mouse 5-HT2A serotonin receptor. AID 624169. 0.66% of 360,000 active. CHO-K1 mHTR2A beta-arrestin complementation, luminescence; percent of 30 µM serotonin response. activation, % at 7.6 µM. P35363;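 active = activation above a run cutoff, the mean activation of all tested compounds plus 3 SD, cut at about 14% in these data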;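 note: 0% = plate median of compound wells and 100% = 30 µM serotonin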
MC4R antag cAMP: human MC4R antagonism in cAMP assay; P32245; MC4R-expressing cells, MTII-stimulated cAMP, LANCE TR-FRET; inhibition, % at 6.5 µM; 0.48% of 360,000 active; AID 540295;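 active = inhibition above its plate's cutoff, the mean of tested wells on that plate plus 3 SD, cut at about 29% in these data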;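 note: 0% = Melanotan II alone and 100% = Melanotan II plus saturating MCL0020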
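System: U2OS-MC4R stable cell line; Technique: Eu-cAMP/anti-cAMP TR-FRET, emission 671 nm; Repeats: single well per compound; Also added: Melanotan II; Dosing: one concentration, 6.5 µM nominal; Schedule: 30-min compound, 1-h challenge, 1-h detection, room temperature.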
TMEM16A act: mouse TMEM16A channel activation, primary screen; HEK293 TMEM16A/YFP-H148Q/I152L, iodide quench fluorescence; hits give low values; B-score at 10 µM; 0.3% of 340,000 active; AID 623877;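 active = fluorescence-ratio B-score plate-corrected deviation score at least 3 library SD below zero, with starting fluorescence score within 5 deviations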;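 note: channel opened by trigger with iodide after compound preincubation; score built on the fluorescence ratio of max minus min over baseline; more negative score means more quench and so TMEM16A activation or potentiation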
beta cell repl: MIN6 beta-cell proliferation induction | proliferation, % at 10 µM | 0.29% of 330,000 active | MIN6 cells proliferation, ATPlite luminescence, 48 h; cells starved in 0.2% serum; 100% = growth in 10% serum | AID 2380;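 active = compounds whose signal lies at least 3.5 SD above the mean of all wells on their plate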;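 note: 0% = DMSO-treated cells in low-serum medium and 100% = 10% serum control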
MC4R barr ag: human MC4R beta-arrestin agonism confirmation | shares compounds with MC4R ag barr | U2OS MC4R beta-arrestin recruitment, luminescence; scaled DMSO 0%, Melanotan II 100% | activation, % at 8.9 µM | 31% of 2,400 active;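 active = mean activation across replicates above the hit cutoff set in the earlier primary screen, cut at about 8% in these data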
MOR DOR agonist: activates mu-delta opioid heterodimer, MC4R agonist counter-screen | U2OS PathHunter beta-arrestin, beta-gal luminescence; percent of deltorphin B response, DMSO zero | shares compounds with MC4R ag barr | activation, % at 9.2 µM | 5.8% of 2,400 active;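 active = mean activation across replicates exceeds the hit threshold derived in the earlier primary screen, cut at about 18% in these data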;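 note: 100% = deltorphin B at 0.9 µM final and 0% = DMSO alone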
An asterisk follows results filed as active. Sampled rows, rich in hits. Any-hit rate of the full collection: about 3.4%.

`O=C(NC(=S)Nc1ccc(F)c(Cl)c1)C1CC1` gave ANO1 block inactive, MC4R ag barr -3, HTR2A ag 3, MC4R antag cAMP -3, TMEM16A act inactive and beta cell repl -7.
For NC(=O)c1c(NC(=O)Cn2nc(C(=O)O)c3ccccc3c2=O)sc2c1CCCC2 the results were ANO1 block inactive, MC4R ag barr 10*, HTR2A ag 2, MC4R antag cAMP 2, TMEM16A act inactive, beta cell repl 2, MC4R barr ag 8 and MOR DOR agonist 4.
O=c1[nH]c(CN(CCc2ccccc2)S(=O)(=O)c2ccc(Cl)cc2)nc2ccccc12 was read as ANO1 block inactive, MC4R ag barr 23*, HTR2A ag 5, MC4R antag cAMP 2, TMEM16A act inactive, beta cell repl 0, MC4R barr ag 5 and MOR DOR agonist 8.
Cn1c(=O)[nH]c2c(c1=O)CCO2 was read as MC4R ag barr 2, HTR2A ag 0, MC4R antag cAMP 8 and TMEM16A act inactive.
COc1cc(/C=N/NC(=O)c2cccnc2)ccc1OS(=O)(=O)c1ccc(F)cc1 was read as ANO1 block inactive, MC4R ag barr 0, HTR2A ag -4, MC4R antag cAMP 2, TMEM16A act inactive and beta cell repl -1.
CC(C)C(NC(=O)c1c(F)cccc1F)C(=O)NC1CC(C)(C)NC(C)(C)C1 (centres undefined) was read as ANO1 block inactive, MC4R ag barr 0, HTR2A ag -3, MC4R antag cAMP 1, TMEM16A act inactive and beta cell repl -2.
`CCOC(=O)c1c(C)n(-c2ccc(C)cc2)c2ccc(OCC(O)CNCC3CCCO3)cc12` (centres undefined) gave ANO1 block inactive, MC4R ag barr 13*, HTR2A ag -6, MC4R antag cAMP 5, TMEM16A act inactive, beta cell repl -6, MC4R barr ag 17* and MOR DOR agonist 10.
Screening Clc1ccc(CSc2cnnc3ccccc23)cc1Cl returned MC4R ag barr 13*, HTR2A ag 1, MC4R antag cAMP -9, TMEM16A act inactive, MC4R barr ag 3 and MOR DOR agonist 3.
Screening COc1cc(-c2nnc3n2CCCCC3)cc(OC)c1OC returned ANO1 block inactive, MC4R ag barr -2, HTR2A ag -5, MC4R antag cAMP 12, TMEM16A act inactive and beta cell repl 4.
Screening CC(=O)c1ccc(OC(=O)Cc2cccc3ccccc23)cc1 returned ANO1 block inactive, MC4R ag barr 2, HTR2A ag -1, MC4R antag cAMP 7, TMEM16A act inactive and beta cell repl 0.
Screening Cc1ccc(C(=O)N[C@H](C(=O)Nc2sccc2C(N)=O)C(C)C)cc1 returned ANO1 block inactive, MC4R ag barr -2, HTR2A ag -5, MC4R antag cAMP 2, TMEM16A act inactive and beta cell repl -2.
`CC(C)C[C@@H]1O[C@H](CCc2ccccc2)Cc2[nH]c(=S)[nH]c(=O)c21` gave HTR2A ag 0.
Screening O=C(Cc1ccccc1C(=O)O)Nc1cccc2ccccc12 returned ANO1 block inactive, MC4R ag barr -1, HTR2A ag 5, MC4R antag cAMP 1, TMEM16A act inactive and beta cell repl 4.
For COc1cc(OC)cc(-c2c(-c3cccs3)c3cc(-c4ccc(C(N)=O)cc4)ccc3n2C)c1 the results were MC4R ag barr 16*, HTR2A ag 14, MC4R antag cAMP 14, TMEM16A act inactive, beta cell repl -6, MC4R barr ag 11* and MOR DOR agonist 4.
Cc1cc(C)nc(SCc2nnc(SCC(=O)Nc3ccc(Cl)c(C(F)(F)F)c3)o2)n1 was read as ANO1 block 100*, MC4R ag barr 11*, HTR2A ag 2, MC4R antag cAMP 10, TMEM16A act inactive, beta cell repl -1, MC4R barr ag 7 and MOR DOR agonist 9.
`CCOc1cc(NC(=S)NCC(C)C)c(OCC)cc1NC(=O)c1cccs1` gave ANO1 block inactive, MC4R ag barr 15*, HTR2A ag 8, MC4R antag cAMP 10, TMEM16A act inactive, beta cell repl -4, MC4R barr ag 1 and MOR DOR agonist 5.
Cc1cc(C=C2C(=O)c3ccccc3C2=O)c(C)n1C was read as ANO1 block inactive, MC4R ag barr 21*, HTR2A ag 1, MC4R antag cAMP -6, TMEM16A act inactive, beta cell repl -2, MC4R barr ag 0 and MOR DOR agonist 10.
For Cc1ccnc(NS(=O)(=O)c2ccc(NS(=O)(=O)c3ccc([N+](=O)[O-])cc3)cc2)n1 the results were ANO1 block inactive, MC4R ag barr -1, HTR2A ag -2, MC4R antag cAMP 6, TMEM16A act inactive and beta cell repl -3.
For CCCNC(=O)CN1C(=O)NC(c2ccccc2)(c2ccccc2)C1=O the results were ANO1 block inactive, MC4R ag barr 0, HTR2A ag 1, MC4R antag cAMP 1, TMEM16A act inactive and beta cell repl 1.
Screening CCCOc1ccc(F)cc1-c1cc(C(=O)Nc2ccc(C(C)C)cc2)[nH]n1 returned MC4R ag barr 21*, HTR2A ag -3, MC4R antag cAMP 8, MC4R barr ag 5 and MOR DOR agonist 4.
Screening Cc1cc(C)c(C#N)c(N2CCCC2)n1 returned ANO1 block inactive, MC4R ag barr 0, HTR2A ag 1, MC4R antag cAMP 0, TMEM16A act inactive and beta cell repl -3.
For CC(C)c1ccccc1NC(=O)Nc1nc(C(N)Cc2ccc(C(F)(F)F)cc2)cs1 (centres undefined) the results were MC4R ag barr 15*, HTR2A ag 0, MC4R antag cAMP 7, MC4R barr ag 14* and MOR DOR agonist 17.
Screening Cc1cccc(-n2c(C)nc3cc(C(=O)NCCN4CCOCC4)ccc32)c1 returned MC4R ag barr 2, HTR2A ag -2 and MC4R antag cAMP 12.

Compound activity as filed in PubChem BioAssay.
